Paper PMC7744356 (European journal of medicinal chemistry, 2020)
“Also recorded” adds a separate entry of the source.

What was measured:
Assay type in all cases: cell-based
[1] = biological target: T1, N1303K-CFTR (Homo sapiens, UniProt P13569, N1303K); experiment: Co-potentiator activity in N1303K-CFTR expressing FRT cell model; settings: for co-potentiator activity (in words) / VMAX: N1303K-CFTR expressing FRT cells; for VMAX: 20 = 100%; for fold more potent than 20: EC50 relative to 20
Outline: (§1)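 FRT cells stably expressing N1303K-CFTR, grown on permeable supports and corrected with 3 μM VX-661 for 18–24 h. Short-circuit current was recorded at 37 °C in HCO3-buffered solutions with a chloride gradient and the basolateral membrane permeabilized with 250 μg/ml amphotericin B. Additions: 20 μM forskolin, 5 μM VX-770, rising test compound concentrations, then 10 μM CFTRinh-172. EC50 and maximal response come from concentration-dependence data (n=3, mean ± S.E.M.), with potency relative to a reference co-potentiator.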

[2] = biological target: T1, N1303K-CFTR; experiment: Short-circuit current in FRT cells expressing N1303K-CFTR; settings: N1303K-CFTR EC50
Outline: as §1

[3] = biological target: I1234del-CFTR (Homo sapiens, UniProt P13569, DEL1234-1239); experiment: Short-circuit current in gene-edited 16HBE14o- cells expressing I1234del-CFTR; settings: 10 μM 2i
Outline: (§2)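 Gene-edited 16HBE14o- human bronchial epithelial cells carrying endogenous N1303K or I1234del CFTR were grown on permeable supports. The I1234del cells were corrected with 18 μM VX-661 plus 3 μM VX-445 for 18–24 h. Short-circuit current was measured at 37 °C in Hepes-buffered solutions with a chloride gradient. Additions: 20 μM forskolin, 5 μM VX-770, 10 μM test compound, then 10 μM CFTRinh-172. The CFTRinh-172-inhibitable ΔIsc is compared with the VX-770-alone response (mean ± S.E.M., n=3, unpaired t-test).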

[4] = biological target: R347P-CFTR (Homo sapiens, UniProt P13569, R347P); experiment: Short-circuit current in FRT cells expressing R347P-CFTR; settings: 20 μM 2i after 20 μM forskolin and 5 μM VX-770
Outline: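 Permeabilized FRT monolayers stably expressing R347P-CFTR were pre-corrected with 3 μM VX-661 for 18–24 h. Short-circuit current was measured at 37 °C in HCO3-buffered solutions under a chloride gradient, with the basolateral membrane opened using 250 μg/ml amphotericin B. Sequential additions: 20 μM forskolin, 5 μM VX-770, 20 μM test compound, then 10 μM CFTRinh-172.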

[5] = biological target: T1, N1303K-CFTR; experiment: Short-circuit current in gene-edited 16HBE14o- cells expressing N1303K-CFTR
Outline: as §2

co-potentiator activity (in words) [1]	Compound	further results
inactive	COc1ccc2[nH]c3c(c2c1)CCN[C@@]31CCN2Cc3ccccc3C[C@H]2C1 (racemic) [6b, (+/−)-(2R,11aS)-6’-methoxy-1,2’,3,3’,4,4’,6,9’,11,11a-decahydrospiro[pyrido[1,2-b]isoquinoline-2,1’-pyrido[3,4-b]indole]]	–
decreased activity	COc1ccc2[nH]c3c(c2c1)CCNC31CCN(Cc2cc(F)cc(Cl)c2)CC1 [1e, 1-(3-Chloro-5-fluorobenzyl)-6’-methoxy-2’,3’,4’,9’-tetrahydrospiro[piperidine-4,1’-pyrido[3,4-b]indole]]	–
–	COc1ccc2[nH]c3c(c2c1)CCNC31CCN(Cc2cc(Cl)ccc2[N+](=O)[O-])CC1 [1c, 1-(5-Chloro-2-nitrobenzyl)-6’-methoxy-2’,3’,4’,9’-tetrahydrospiro[piperidine-4,1’-pyrido[3,4-b]indole]]	VMAX [1]: improved Vmax
active, but less potent	COc1ccc2[nH]c3c(c2c1)CCNC31CCN(Cc2cccnc2)CC1 [3g, 6’-Methoxy-1-(pyridin-3-ylmethyl)-2’,3’,4’,9’-tetrahydrospiro[piperidine-4,1’-pyrido[3,4-b]indole]]	–
active	COc1ccc2[nH]c3c(c2c1)CCNC31CCN(Cc2ccc(F)cc2F)CC1 [2a, 1-(2,4-Difluorobenzyl)-6’-methoxy-2’,3’,4’,9’-tetrahydrospiro[piperidine-4,1’-pyrido[3,4-b]indole]]	–
inactive	COc1ccc2[nH]c3c(c2c1)CCNC31CCCN(Cc2ccc(F)cc2F)CC1 (stereo not drawn) [4a, 1-(2,4-Difluorobenzyl)-6’-methoxy-2’,3’,4’,9’-tetrahydrospiro[azepane-4,1’-pyrido[3,4-b]indole]]	–
active	COc1ccc2[nH]c3c(c2c1)CCNC31CCN(Cc2c(F)c(F)c(F)c(F)c2F)CC1 [2e, 6’-Methoxy-1-((perfluorophenyl)methyl)-2’,3’,4’,9’-tetrahydrospiro[piperidine-4,1’-pyrido[3,4-b]indole]]	–
active	COc1ccc2[nH]c3c(c2c1)CCNC31CCN(Cc2cc(F)cc(F)c2)CC1 [2c, 1-(3,5-Difluorobenzyl)-6’-methoxy-2’,3’,4’,9’-tetrahydrospiro[piperidine-4,1’-pyrido[3,4-b]indole]]	–
inactive; also recorded: inactivity	COc1ccc2c(c1)c1c(n2C)C2(CCN(Cc3ccc(F)cc3F)CC2)NCC1 [5e, 1-(2,4-Difluorobenzyl)-6’-methoxy-9’-methyl-2’,3’,4’,9’-tetrahydrospiro[piperidine-4,1’-pyrido[3,4-b]indole]]	–
active, but less potent	COc1ccc2[nH]c3c(c2c1)CCNC31CCN(Cc2ccco2)CC1 [3e, 1-(Furan-2-ylmethyl)-6’-methoxy-2’,3’,4’,9’-tetrahydrospiro[piperidine-4,1’-pyrido[3,4-b]indole]]	–
–	COc1ccc2[nH]c3c(c2c1)CCNC31CCN(Cc2ccc(F)c(Cl)c2F)CC1 [1j, 1-(3-Chloro-2,4-difluorobenzyl)-6’-methoxy-2’,3’,4’,9’-tetrahydrospiro[piperidine-4,1’-pyrido[3,4-b]indole]]	VMAX [1]: improved Vmax
most potent	COc1ccc2[nH]c3c(c2c1)CCNC31CCN(Cc2cc(F)c(F)cc2F)CC1 [2i, 6’-Methoxy-1-(2,4,5-trifluorobenzyl)-2’,3’,4’,9’-tetrahydrospiro[piperidine-4,1’-pyrido[3,4-b]indole]]	fold improvement in potency over the original compound (20) [2]: ~ 17 fold; fold greater response than VX-770 alone [3]: ~2 fold; activation of R347P-CFTR (in words) [4]: not activated; fold greater response than VX-770 alone ([5]; 10 μM 2i): approximately 6 fold; CFTRinh-172-inhibitable short-circuit current response ([5]; 10 μM 2i after 20 μM forskolin and 5 μM VX-770, mean ± S.E.M., n=3): 16.1 ± 0.4 μA/cm^2
active, but less potent	COc1ccc2[nH]c3c(c2c1)CCNC31CCN(Cc2ccccn2)CC1 [3f, 6’-Methoxy-1-(pyridin-2-ylmethyl)-2’,3’,4’,9’-tetrahydrospiro[piperidine-4,1’-pyrido[3,4-b]indole]]	Emax ([1]; FRT, read-out: VMAX): 107%
inactive	COc1ccc2[nH]c3c(c2c1)CCNC31CCNCC1 [3a, 6’-Methoxy-2’,3’,4’,9’-tetrahydrospiro[piperidine-4,1’-pyrido[3,4-b]indole]]	–
decreased activity	COc1ccc2[nH]c3c(c2c1)CCNC31CCN(Cc2ccc(Cl)cc2Cl)CC1 [1d, 1-(2,4-Dichlorobenzyl)-6’-methoxy-2’,3’,4’,9’-tetrahydrospiro[piperidine-4,1’-pyrido[3,4-b]indole]]	–
abolished activity	COc1ccc2[nH]cc(CCNC3CCN(Cc4ccccc4)CC3)c2c1 [4d, 1-Benzyl-N-(2-(5-methoxy-1H-indol-3-yl)ethyl)piperidin-4-amine]	–
decreased activity	COc1ccc2c3c([nH]c2c1)C1(CCN(Cc2ccc(F)cc2F)CC1)NCC3 [5d, 1-(2,4-Difluorobenzyl)-7’-methoxy-2’,3’,4’,9’-tetrahydrospiro[piperidine-4,1’-pyrido[3,4-b]indole]]	fold more potent than 20 [1]: approximately 4 fold

Compound	co-potentiator activity (in words) [1]	further results
COc1ccc2[nH]c3c(c2c1)CCNC31CCN(Cc2ccc(F)cc2F)C1 (stereo not drawn) [4b, 1’-(2,4-Difluorobenzyl)-6-methoxy-2,3,4,9-tetrahydrospiro[pyrido[3,4-b]indole-1,3’-pyrrolidine]]	inactive; also recorded: abolished activity	–
COc1ccc2[nH]c3c(c2c1)CCNC31CCCN(Cc2ccc(F)cc2F)C1 (stereo not drawn) [4c, 1-(2,4-Difluorobenzyl)-6’-methoxy-2’,3’,4’,9’-tetrahydrospiro[piperidine-3,1’-pyrido[3,4-b]indole]]	inactive; also recorded: abolished activity	–
Fc1ccc(CN2CCC3(CC2)NCCc2c3[nH]c3ccc(Cl)cc23)c(F)c1 [5c, 6’-Chloro-1-(2,4-difluorobenzyl)-2’,3’,4’,9’-tetrahydrospiro[piperidine-4,1’-pyrido[3,4-b]indole]]	tolerated	fold more potent than 20 [1]: approximately 4 fold
COc1ccc2[nH]c3c(c2c1)CCNC31CCN(CCc2ccccc2)CC1 [3c, 6’-Methoxy-1-phenethyl-2’,3’,4’,9’-tetrahydrospiro[piperidine-4,1’-pyrido[3,4-b]indole]]	greatly reduced activity; also recorded: inactive	–
COc1ccc2[nH]c3c(c2c1)CCNC31CCN(CCCc2ccccc2)CC1 [3d, 6’-Methoxy-1-(3-phenylpropyl)-2’,3’,4’,9’-tetrahydrospiro[piperidine-4,1’-pyrido[3,4-b]indole]]	greatly reduced activity; also recorded: inactive	–
